Results pooled from the literature.
Lines come from different studies, so protocols differ.
Target: Tyrosine-protein kinase CSK (CSK, Homo sapiens, UniProt P41240)

Compound	observed	mode	technique	cell line	tested at	quantity	result
Oc1ccc(-c2nc(-c3ccncc3)c(-c3ccc(F)cc3)[nH]2)cc1	enzyme activity	inhibitor			0.5 µM	remaining activity	93.7%
CNC(=O)c1cc(Oc2ccc(NC(=O)Nc3ccc(Cl)c(C(F)(F)F)c3)cc2)ccn1	enzyme activity	inhibitor			10 µM	inhibition	22%
C#Cc1cccc(Nc2ncnc3cc(OCCOC)c(OCCOC)cc23)c1	cell-free assay	inhibitor			0.5 µM	remaining signal	100%
COc1cc(Nc2cnc(C#N)c(O[C@H](C)CN(C)C)n2)ncc1-c1cnn(C)c1	enzyme activity	inhibitor	radiometric		1 µM	remaining activity	83%
COc1ccc2cc(OCC3(C(=O)O)CN(C(=O)c4ccc(F)cc4)C3)ccc2c1	cell-free assay		competition with immobilised ligand		1 µM	remaining binding	100%
Nc1nc(NC2CCCCC2)sc1C(=O)c1ccccc1	enzyme activity	inhibitor			10 µM	remaining activity	95%
COc1cc(-c2cn(C3CCc4ccccc4N(CC(F)(F)F)C3=O)nn2)ccc1-n1ccc(C)n1 (stereo not drawn)	cell-free assay		competition with immobilised ligand		1 µM	remaining binding	100%
O=C(Nc1cnn(-c2csc(C(=O)NC3COC3)c2)c1)Nc1c(F)cccc1Cl	enzyme activity	inhibitor			5 µM	remaining activity	97.5%
CCCOc1ccc([C@@H]2[C@@H](C(=O)O)[C@H](c3ccc4c(c3)OCO4)CN2CC(=O)Nc2c(CC)cccc2CC)cc1	cell-free assay		competition with immobilised ligand		1 µM	remaining binding	91%
Cc1ccc(Nc2nccc(N(C)c3ccc4c(C)n(C)nc4c3)n2)cc1S(N)(=O)=O	enzyme activity	inhibitor			10 µM	inhibition	24%
CN(C)C(=O)Cn1cc(-c2nc([C@@](C)(c3ccc(-c4cnc(N)nc4)cc3)C3CC3)no2)cn1	cell-free assay		competition with immobilised ligand		1 µM	remaining binding	100%
O=C1c2ccccc2-c2n[nH]c3cccc1c23	enzyme activity	inhibitor			0.5 µM	activity vs control	95.6%
CC(C)(C)c1nc(-c2cccc(NS(=O)(=O)c3c(F)cccc3F)c2F)c(-c2ccnc(N)n2)s1	enzyme activity	inhibitor	radiometric		1 µM	remaining activity	34%
FC(F)c1nc2ccccc2n1-c1nc(N2CCOCC2)nc(N2CCOCC2)n1	enzyme activity	inhibitor			10 µM	remaining activity	84%
CN1CC(Oc2cnc(C#N)cc2-c2ccn3nc(NC(=O)C4CC4)cc3c2)C1	enzyme activity	inhibitor			1 µM	inhibition	-11%
Oc1cccc(-c2nc(N3CCOCC3)c3oc4ncccc4c3n2)c1	enzyme activity	inhibitor			10 µM	remaining activity	101%
CNC(=O)Nc1ccc2c(c1)[C@@]1(CC2)OC(=O)N(CC(=O)N(Cc2ccc(F)cc2)[C@@H](C)C(F)(F)F)C1=O	cell-free assay		competition with immobilised ligand		1 µM	remaining binding	100%

Compound	observed	mode	technique	cell line	tested at	quantity	result
c1nc2c(Nc3ccc4c(c3)OCCO4)nc(Nc3ccc4c(c3)OCCO4)nc2[nH]1	enzyme activity	inhibitor			10 µM	activity vs control	18%
Cn1nc(C(F)(F)F)cc1-c1cnc(N2CCc3cc(S(=O)(=O)Nc4c(F)cc(Cl)cc4F)cc(N4CCCC4=O)c32)nc1	cell-free assay		competition with immobilised ligand		1 µM	remaining binding	93%
CC/C(=N\NC(=O)NCc1cccc(O)c1)c1ccc(O)c(C)c1O	enzyme activity	inhibitor			0.1 µM	inhibition	-4.9%
Cc1nc(Cc2cccc(C(F)(F)F)c2)sc1-c1ccc(C(N)=O)nc1	cell-free assay		competition with immobilised ligand		1 µM	remaining binding	88%
FC(F)(F)Oc1cccc(-c2cnc3ccc(-c4ccncc4)nn23)c1	enzyme activity	inhibitor	radiometric		5 µM	activity vs control	100%
CCN(CC)CCNC(=O)c1c(C)[nH]c(/C=C2\C(=O)Nc3ccc(F)cc32)c1C	enzyme activity	inhibitor			10 µM	inhibition	10%
CNc1cc(Oc2cc(C(=O)Nc3cc(N4CCN(C)CC4)cc(C(F)(F)F)c3)ccc2C)ncn1	target engagement in cells	inhibitor	chemoproteomics	Huh-7	1 µM	inhibition	-15%
COc1cc2nccc(Oc3ccc(NC(=O)c4c5n(n(-c6ccc(F)cc6)c4=O)CCCC5)cc3)c2cc1OC	enzyme activity	inhibitor			0.1 µM	inhibition	2%
O=C(Nc1cnn(-c2csc(C(=O)NC3COC3)c2)c1)Nc1ccccc1Cl	enzyme activity	inhibitor			5 µM	remaining activity	99.2%
COc1cc2ncnc(Nc3ccc(Oc4ccccc4)c(C)c3C)c2cc1OC	enzyme activity	inhibitor			1 µM	inhibition	49%
CC(C)(O)[C@H]1CC[C@H](Nc2ccc3ncc(-c4cccc(C(F)(F)F)c4)n3n2)CC1	enzyme activity	inhibitor			1 µM	remaining activity	95.3%
CS(=O)(=O)Nc1cccc(-c2csc(NC(=O)CSc3nc4nccnc4c(=O)n3CCc3ccccc3)n2)c1	enzyme activity	inhibitor			10 µM	inhibition	4%
Cc1c[nH]c2nccc(Oc3c(F)cc(Nc4cc(Cl)nc(N)n4)cc3F)c12	cell-free assay		competition with immobilised ligand		0.1 µM	remaining binding	87%
Nc1nc(Nc2ccccc2)sc1C(=O)c1c(F)cccc1F	enzyme activity	inhibitor			10 µM	remaining activity	90%
Cc1nc(Nc2ncc(C(=O)Nc3c(C)cccc3Cl)s2)cc(N2CCN(CCO)CC2)n1	enzyme activity	inhibitor			0.5 µM	activity vs control	7.11%
Cc1cc(NC(=O)c2cccc3cc(-c4cccc5[nH]nc(N)c45)ccc23)ccc1F	enzyme activity	inhibitor			0.1 µM	activity vs control	97%
